In brackets after ≈: the same amount, converted by molar mass. Activity calls are given as the source filed them. The rule behind the calls is not given here.
Test system: Micrococcus luteus
Test: Antimicrobial activity against Micrococcus luteus at 10 ug
Format: functional, organism-based
Details: not given
Method in brief: (§1)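 Direct bioautography: each compound is spotted onto TLC plates and the solvent evaporated. The test organism is then grown directly on the plate. Growth inhibition is scored at the spot as active (+) or very active (++). Where a number is given, it is the radius in mm of the inhibition zone around the spot.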

SMILES	Activity
CCC[C@@H](O)C1=C(Br)/C(=C/Cl)OC1=O	Active
CCC[C@@H](O)C1=C(Br)/C(=C/I)OC1=O	Active
CCC[C@@H](O)C1=C(Br)C(=C(Br)Br)OC1=O	Active

Test system: not listed separately
Test: Selectivity index, ratio of IC50 for human KB cells to IC50 for Plasmodium falciparum D6
Format: toxicity, cell-based
Details: KB cells versus Plasmodium falciparum D6, read-out: Ratio IC50
Method in brief: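 Plasmodium falciparum clones were assayed in vitro: D6 (chloroquine-sensitive) and W2 (chloroquine-resistant). IC50 is in μg/mL. The selectivity index is the ratio of the antimalarial to the cytotoxic activity.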

SMILES	selectivity ratio
CCC[C@@H](O)C1=C(Br)/C(=C/Cl)OC1=O	< 1
CCC[C@@H](O)C1=C(Br)/C(=C/I)OC1=O	< 1
CCC[C@@H](O)C1=C(Br)C(=C(Br)Br)OC1=O	< 1

Test system: LNCaP
Test: Cytotoxicity against human LNCAP cells
Format: functional
Details: read-out: ED50 (the source's name)

SMILES	EC50
CCC[C@@H](O)C1=C(Br)/C(=C/Cl)OC1=O	3 µg/mL (≈ 10.7 µM)
CCC[C@@H](O)C1=C(Br)/C(=C/I)OC1=O	< 0.1 µg/mL
CCC[C@@H](O)C1=C(Br)C(=C(Br)Br)OC1=O	6.7 µg/mL (≈ 16.5 µM)

Test system: KB
Test: Cytotoxicity against human KB cells
Format: functional
Details: read-out: ED50 (the source's name)

SMILES	EC50
CCC[C@@H](O)C1=C(Br)/C(=C/Cl)OC1=O	0.4 µg/mL (≈ 1.42 µM)
CCC[C@@H](O)C1=C(Br)/C(=C/I)OC1=O	0.4 µg/mL (≈ 1.07 µM)
CCC[C@@H](O)C1=C(Br)C(=C(Br)Br)OC1=O	0.5 µg/mL (≈ 1.23 µM)

Test system: KB
Test: Cytotoxicity against vinblastine-resistant human KB cells
Format: functional
Details: read-out: ED50 (the source's name)
Method in brief: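 The vinblastine-resistant KB-V1 line was tested both with and without added vinblastine in the cultured tumour-cell cytotoxicity panel. Results are reported as ED50.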

SMILES	EC50
CCC[C@@H](O)C1=C(Br)/C(=C/Cl)OC1=O	1.4 µg/mL (≈ 4.97 µM)
CCC[C@@H](O)C1=C(Br)/C(=C/I)OC1=O	0.3 µg/mL (≈ 0.804 µM)
CCC[C@@H](O)C1=C(Br)C(=C(Br)Br)OC1=O	9.5 µg/mL (≈ 23.5 µM)

Test system: Plasmodium falciparum
Test: Antimalarial activity against chloroquine-resistant Plasmodium falciparum W2
Format: functional, organism-based
Details: not given
Method in brief: (§2)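 In vitro growth inhibition of Plasmodium falciparum clones D6 (chloroquine-sensitive) and W2 (chloroquine-resistant); IC50 reported in μg/mL.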

SMILES	IC50
CCC[C@@H](O)C1=C(Br)/C(=C/Cl)OC1=O	> 10 µg/mL
CCC[C@@H](O)C1=C(Br)/C(=C/I)OC1=O	> 10 µg/mL
CCC[C@@H](O)C1=C(Br)C(=C(Br)Br)OC1=O	> 10 µg/mL

Test system: Micrococcus luteus
Test: Antimicrobial activity against Micrococcus luteus at 1 ug
Format: functional, organism-based
Details: not given
Method in brief: as §1

SMILES	Activity
CCC[C@@H](O)C1=C(Br)/C(=C/Cl)OC1=O	Active
CCC[C@@H](O)C1=C(Br)/C(=C/I)OC1=O	Active
CCC[C@@H](O)C1=C(Br)C(=C(Br)Br)OC1=O	Active

Test system: Escherichia coli
Test: Antimicrobial activity against Escherichia coli at 5 ug
Format: functional, organism-based
Details: not given
Method in brief: as §1

SMILES	Activity
CCC[C@@H](O)C1=C(Br)/C(=C/Cl)OC1=O	Active
CCC[C@@H](O)C1=C(Br)/C(=C/I)OC1=O	Active
CCC[C@@H](O)C1=C(Br)C(=C(Br)Br)OC1=O	Active

Test system: Lu1
Test: Cytotoxicity against human Lu1 cells
Format: functional
Details: read-out: ED50 (the source's name)

SMILES	EC50
CCC[C@@H](O)C1=C(Br)/C(=C/Cl)OC1=O	1 µg/mL (≈ 3.55 µM)
CCC[C@@H](O)C1=C(Br)/C(=C/I)OC1=O	1.3 µg/mL (≈ 3.49 µM)
CCC[C@@H](O)C1=C(Br)C(=C(Br)Br)OC1=O	1.7 µg/mL (≈ 4.2 µM)

Test system: Plasmodium falciparum
Test: Antimalarial activity against chloroquine-sensitive Plasmodium falciparum D6
Format: functional, organism-based
Details: not given
Method in brief: as §2

SMILES	IC50
CCC[C@@H](O)C1=C(Br)/C(=C/Cl)OC1=O	5.9 µg/mL (≈ 21 µM)
CCC[C@@H](O)C1=C(Br)/C(=C/I)OC1=O	6.8 µg/mL (≈ 18.2 µM)
CCC[C@@H](O)C1=C(Br)C(=C(Br)Br)OC1=O	2.8 µg/mL (≈ 6.92 µM)

Test system: Penicillium oxalicum
Test: Antimicrobial activity against Penicillium oxalicum at 5 ug
Format: functional
Details: read-out: IZ
Method in brief: as §1

SMILES	zone of inhibition at 5 µg/disc
CCC[C@@H](O)C1=C(Br)/C(=C/Cl)OC1=O	18 mm
CCC[C@@H](O)C1=C(Br)/C(=C/I)OC1=O	18 mm
CCC[C@@H](O)C1=C(Br)C(=C(Br)Br)OC1=O	23 mm

Test system: ZR-75-1
Test: Cytotoxicity against human ZR-75-1 cells
Format: functional
Details: read-out: ED50 (the source's name)

SMILES	EC50
CCC[C@@H](O)C1=C(Br)/C(=C/Cl)OC1=O	0.4 µg/mL (≈ 1.42 µM)
CCC[C@@H](O)C1=C(Br)/C(=C/I)OC1=O	0.3 µg/mL (≈ 0.804 µM)
CCC[C@@H](O)C1=C(Br)C(=C(Br)Br)OC1=O	0.3 µg/mL (≈ 0.741 µM)

Test system: Bacillus subtilis
Test: Antimicrobial activity against Bacillus subtilis at 10 ug
Format: functional, organism-based
Details: not given
Method in brief: as §1

SMILES	Activity
CCC[C@@H](O)C1=C(Br)/C(=C/Cl)OC1=O	Active
CCC[C@@H](O)C1=C(Br)/C(=C/I)OC1=O	Active
CCC[C@@H](O)C1=C(Br)C(=C(Br)Br)OC1=O	Active

Test system: Bacillus subtilis
Test: Antimicrobial activity against Bacillus subtilis at 0.1 ug
Format: functional, organism-based
Details: not given
Method in brief: as §1

SMILES	Activity
CCC[C@@H](O)C1=C(Br)/C(=C/Cl)OC1=O	inactive
CCC[C@@H](O)C1=C(Br)/C(=C/I)OC1=O	inactive

Test system: Micrococcus luteus
Test: Antimicrobial activity against Micrococcus luteus at 0.1 ug
Format: functional, organism-based
Details: not given
Method in brief: as §1

SMILES	Activity
CCC[C@@H](O)C1=C(Br)/C(=C/Cl)OC1=O	inactive
CCC[C@@H](O)C1=C(Br)/C(=C/I)OC1=O	inactive
CCC[C@@H](O)C1=C(Br)C(=C(Br)Br)OC1=O	Active

Test system: Bacillus subtilis
Test: Antimicrobial activity against Bacillus subtilis at 1 ug
Format: functional, organism-based
Details: not given
Method in brief: as §1

SMILES	Activity
CCC[C@@H](O)C1=C(Br)/C(=C/Cl)OC1=O	Active
CCC[C@@H](O)C1=C(Br)/C(=C/I)OC1=O	inactive
CCC[C@@H](O)C1=C(Br)C(=C(Br)Br)OC1=O	Active

Test system: Penicillium oxalicum
Test: Antimicrobial activity against Penicillium oxalicum at 0.01 ug
Format: functional
Details: read-out: IZ
Method in brief: as §1

SMILES	zone of inhibition at 0.01 µg/disc
CCC[C@@H](O)C1=C(Br)C(=C(Br)Br)OC1=O	4 mm

Test system: Bacillus subtilis
Test: Antimicrobial activity against Bacillus subtilis at 5 ug
Format: functional, organism-based
Details: not given
Method in brief: as §1

SMILES	Activity
CCC[C@@H](O)C1=C(Br)/C(=C/Cl)OC1=O	Active
CCC[C@@H](O)C1=C(Br)/C(=C/I)OC1=O	Active
CCC[C@@H](O)C1=C(Br)C(=C(Br)Br)OC1=O	Active

Test system: Penicillium oxalicum
Test: Antimicrobial activity against Penicillium oxalicum at 1 ug
Format: functional
Details: read-out: IZ
Method in brief: as §1

SMILES	zone of inhibition at 1 µg/disc
CCC[C@@H](O)C1=C(Br)/C(=C/Cl)OC1=O	14 mm
CCC[C@@H](O)C1=C(Br)/C(=C/I)OC1=O	12 mm
CCC[C@@H](O)C1=C(Br)C(=C(Br)Br)OC1=O	17 mm

Test system: Micrococcus luteus
Test: Antimicrobial activity against Micrococcus luteus at 5 ug
Format: functional, organism-based
Details: not given
Method in brief: as §1

SMILES	Activity
CCC[C@@H](O)C1=C(Br)/C(=C/Cl)OC1=O	Active
CCC[C@@H](O)C1=C(Br)/C(=C/I)OC1=O	Active
CCC[C@@H](O)C1=C(Br)C(=C(Br)Br)OC1=O	Active

Test system: not listed separately
Test: Inhibition of TK assessed as residual activity at 200 ug/ml
Details: not given
Method in brief: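 The enzyme was tyrosine kinase p56lck, with test compounds at 200 μg/mL. The read-out is the remaining enzyme activity.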

SMILES	Activity
CCC[C@@H](O)C1=C(Br)/C(=C/Cl)OC1=O	1.9%
CCC[C@@H](O)C1=C(Br)/C(=C/I)OC1=O	4.2%
CCC[C@@H](O)C1=C(Br)C(=C(Br)Br)OC1=O	4.5%

Test system: Penicillium oxalicum
Test: Antimicrobial activity against Penicillium oxalicum at 0.1 ug
Format: functional
Details: read-out: IZ
Method in brief: as §1

SMILES	zone of inhibition at 0.1 µg/disc
CCC[C@@H](O)C1=C(Br)/C(=C/Cl)OC1=O	6 mm
CCC[C@@H](O)C1=C(Br)/C(=C/I)OC1=O	4 mm

Test system: Escherichia coli
Test: Antimicrobial activity against Escherichia coli at 0.1 ug
Format: functional, organism-based
Details: not given
Method in brief: as §1

SMILES	Activity
CCC[C@@H](O)C1=C(Br)/C(=C/Cl)OC1=O	Active
CCC[C@@H](O)C1=C(Br)/C(=C/I)OC1=O	inactive
CCC[C@@H](O)C1=C(Br)C(=C(Br)Br)OC1=O	inactive

Test system: KB
Test: Cytotoxicity against vinblastine-sensitive human KB cells
Format: functional
Details: read-out: ED50 (the source's name)

SMILES	EC50
CCC[C@@H](O)C1=C(Br)/C(=C/Cl)OC1=O	1.2 µg/mL (≈ 4.26 µM)
CCC[C@@H](O)C1=C(Br)/C(=C/I)OC1=O	4.1 µg/mL (≈ 11 µM)
CCC[C@@H](O)C1=C(Br)C(=C(Br)Br)OC1=O	0.6 µg/mL (≈ 1.48 µM)

Test system: Escherichia coli
Test: Antimicrobial activity against Escherichia coli at 10 ug
Format: functional, organism-based
Details: not given
Method in brief: as §1

SMILES	Activity
CCC[C@@H](O)C1=C(Br)/C(=C/Cl)OC1=O	Active
CCC[C@@H](O)C1=C(Br)/C(=C/I)OC1=O	Active
CCC[C@@H](O)C1=C(Br)C(=C(Br)Br)OC1=O	Active

Molecular target: Human immunodeficiency virus type 1 reverse transcriptase (Human immunodeficiency virus 1, UniProt Q72547)
Test: Inhibition of HIV1 RT at 200 uM
Details: not given
Method in brief: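 HIV-1 reverse transcriptase inhibition was measured in an ELISA-based system.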

SMILES	IC50
CCC[C@@H](O)C1=C(Br)/C(=C/Cl)OC1=O	700 µM
CCC[C@@H](O)C1=C(Br)/C(=C/I)OC1=O	700 µM
CCC[C@@H](O)C1=C(Br)C(=C(Br)Br)OC1=O	700 µM

Test system: Penicillium oxalicum
Test: Antimicrobial activity against Penicillium oxalicum at 10 ug
Format: functional
Details: read-out: IZ
Method in brief: as §1

SMILES	zone of inhibition at 10 µg/disc
CCC[C@@H](O)C1=C(Br)/C(=C/Cl)OC1=O	22 mm
CCC[C@@H](O)C1=C(Br)/C(=C/I)OC1=O	20 mm
CCC[C@@H](O)C1=C(Br)C(=C(Br)Br)OC1=O	20 mm

Test system: Escherichia coli
Test: Antimicrobial activity against Escherichia coli at 1 ug
Format: functional, organism-based
Details: not given
Method in brief: as §1

SMILES	Activity
CCC[C@@H](O)C1=C(Br)/C(=C/Cl)OC1=O	Active
CCC[C@@H](O)C1=C(Br)/C(=C/I)OC1=O	Active
CCC[C@@H](O)C1=C(Br)C(=C(Br)Br)OC1=O	inactive

Source: ChEMBL document CHEMBL1158040, “Biological activities and 3D QSAR studies of a series of Delisea pulchra (cf. fimbriata) derived natural products” (J Nat Prod, 2006)
